# Laboratory results as given in ChEMBL document CHEMBL4145598, “Discovery and Development of 8-Substituted Cycloberberine Derivatives as Novel Antibacterial Agents against MRSA” (ACS Med Chem Lett, 2018).
# What was measured:
# Type in all cases: functional
# Staphylococcus aureus [1] = test: Antimicrobial activity against vancomycin-intermediate Staphylococcus aureus ATCC 700699 after 18 hrs by agar dilution assay; conditions: ATCC 700699, 18 h
# Procedure, shortened: (§1)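 MICs in μg/mL against drug-resistant S. aureus (MRSA/VISA) by standard methods, with levofloxacin as the reference drug. ATCC strains were used.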
# [2] = tested on: Staphylococcus epidermidis; test: Antimicrobial activity against methicillin-sensitive Staphylococcus epidermidis isolate 13-1 after 18 hrs by agar dilution assay; conditions: isolate 13-1, 18 h
# Staphylococcus aureus [3] = test: Antimicrobial activity against methicillin-resistant Staphylococcus aureus isolate 12-16 after 18 hrs by agar dilution assay; conditions: isolate 12-16, 18 h
# Procedure, shortened: (§2)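 Drug-resistant S. aureus (MRSA/VISA) panel. It includes ATCC reference strains and clinical isolates from patients in Chinese hospitals. MIC was determined by standard methods and reported in μg/mL, with levofloxacin as the reference drug.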
# Staphylococcus aureus [4] = test: Antimicrobial activity against vancomycin-intermediate Staphylococcus aureus ATCC 700698 after 18 hrs by agar dilution assay; conditions: ATCC 700698, 18 h; procedure, shortened: as §1
# [5] = tested on: Staphylococcus epidermidis; test: Antimicrobial activity against methicillin-sensitive Staphylococcus epidermidis ATCC 12228 after 18 hrs by agar dilution assay; conditions: ATCC 12228, 18 h
# [6] = tested on: Staphylococcus saprophyticus; test: Antimicrobial activity against Staphylococcus saprophyticus ATCC 15305 after 18 hrs by agar dilution assay; conditions: ATCC 15305, 18 h
# Staphylococcus aureus [7] = test: Antimicrobial activity against methicillin-sensitive Staphylococcus aureus isolate 13-21 after 18 hrs by agar dilution assay; conditions: isolate 13-21, 18 h
# Staphylococcus aureus [8] = test: Antimicrobial activity against methicillin-resistant Staphylococcus aureus isolate 12-13 after 18 hrs by agar dilution assay; conditions: isolate 12-13, 18 h; procedure, shortened: as §2
# Staphylococcus aureus [9] = test: Antimicrobial activity against methicillin-sensitive Staphylococcus aureus isolate 13-17 after 18 hrs by agar dilution assay; conditions: isolate 13-17, 18 h
# Staphylococcus aureus [10] = test: Antimicrobial activity against methicillin-resistant Staphylococcus aureus isolate 12-3 after 18 hrs by agar dilution assay; conditions: isolate 12-3, 18 h; procedure, shortened: as §2
# Staphylococcus aureus [11] = test: Antimicrobial activity against methicillin-sensitive Staphylococcus aureus isolate 13-19 after 18 hrs by agar dilution assay; conditions: isolate 13-19, 18 h
# Staphylococcus aureus [12] = test: Antimicrobial activity against methicillin-resistant Staphylococcus aureus ATCC-BAA-1708 after 18 hrs by agar dilution assay; conditions: ATCC-BAA-1708, 18 h; procedure, shortened: as §2
# Staphylococcus aureus [13] = test: Antimicrobial activity against methicillin-sensitive Staphylococcus aureus isolate 15 after 18 hrs by agar dilution assay; conditions: isolate 15, 18 h
# Staphylococcus hominis = test: Antimicrobial activity against Staphylococcus hominis ATCC 35982 after 18 hrs by agar dilution assay; conditions: ATCC 35982, 18 h
# Staphylococcus aureus [14] = test: Antimicrobial activity against methicillin-sensitive Staphylococcus aureus ATCC 29213 after 18 hrs by agar dilution assay; conditions: ATCC 29213, 18 h
# Staphylococcus aureus [15] = test: Antimicrobial activity against methicillin-resistant Staphylococcus aureus isolate 13-18 after 18 hrs by agar dilution assay; conditions: isolate 13-18, 18 h; procedure, shortened: as §2
# Staphylococcus aureus [16] = test: Antimicrobial activity against methicillin-sensitive Staphylococcus aureus isolate 13-20 after 18 hrs by agar dilution assay; conditions: isolate 13-20, 18 h
# Staphylococcus aureus [17] = test: Antimicrobial activity against methicillin-resistant Staphylococcus aureus ATCC 33591 after 18 hrs by agar dilution assay; conditions: ATCC 33591, 18 h; procedure, shortened: as §2
# Staphylococcus aureus [18] = test: Antimicrobial activity against methicillin-resistant Staphylococcus aureus isolate 13-23 after 18 hrs by agar dilution assay; conditions: isolate 13-23, 18 h; procedure, shortened: as §2
# Staphylococcus aureus [19] = test: Antimicrobial activity against methicillin-resistant Staphylococcus aureus isolate 12-8 after 18 hrs by agar dilution assay; conditions: isolate 12-8, 18 h; procedure, shortened: as §2
SMILES,MIC (Staphylococcus aureus [1]),MIC [2],MIC (Staphylococcus aureus [3]),MIC (Staphylococcus aureus [4]),MIC [5],MIC [6],MIC (Staphylococcus aureus [7]),MIC (Staphylococcus aureus [8]),MIC (Staphylococcus aureus [9]),MIC (Staphylococcus aureus [10]),MIC (Staphylococcus aureus [11]),MIC (Staphylococcus aureus [12]),MIC (Staphylococcus aureus [13]),MIC (Staphylococcus hominis),MIC (Staphylococcus aureus [14]),MIC (Staphylococcus aureus [15]),MIC (Staphylococcus aureus [16]),MIC (Staphylococcus aureus [17]),MIC (Staphylococcus aureus [18]),MIC (Staphylococcus aureus [19])
COc1ccc2c(c[n+]3c4c2ccc2c5c(cc(c24)CC3)OCO5)c1NCc1ccccc1.[Cl-],> 64 mg/L,64 mg/L,64 mg/L,32 mg/L,8 mg/L,8 mg/L,64 mg/L,64 mg/L,64 mg/L,64 mg/L,64 mg/L,64 mg/L,64 mg/L,8 mg/L,64 mg/L,64 mg/L,64 mg/L,64 mg/L,64 mg/L,64 mg/L
COc1ccc2c(c[n+]3c4c2ccc2c5c(cc(c24)CC3)OCO5)c1NC(=O)c1cc(C)n(C)n1.[Cl-],4 mg/L,> 64 mg/L,16 mg/L,> 64 mg/L,32 mg/L,> 64 mg/L,16 mg/L,16 mg/L,16 mg/L,32 mg/L,8 mg/L,16 mg/L,16 mg/L,> 64 mg/L,16 mg/L,32 mg/L,8 mg/L,64 mg/L,8 mg/L,32 mg/L
COc1ccc2c(c[n+]3c4c2ccc2c5c(cc(c24)CC3)OCO5)c1NC(=O)C12CC3CC(CC(C3)C1)C2.[Cl-],> 64 mg/L,> 64 mg/L,> 64 mg/L,> 64 mg/L,> 64 mg/L,> 64 mg/L,> 64 mg/L,> 64 mg/L,> 64 mg/L,> 64 mg/L,> 64 mg/L,> 64 mg/L,> 64 mg/L,> 64 mg/L,> 64 mg/L,> 64 mg/L,> 64 mg/L,> 64 mg/L,> 64 mg/L,> 64 mg/L
COc1ccc2c(c[n+]3c4c2ccc2c5c(cc(c24)CC3)OCO5)c1OCC(=O)c1cccc(OC(F)(F)F)c1.[Br-],> 64 mg/L,32 mg/L,16 mg/L,> 64 mg/L,16 mg/L,16 mg/L,16 mg/L,32 mg/L,16 mg/L,16 mg/L,16 mg/L,64 mg/L,16 mg/L,32 mg/L,32 mg/L,16 mg/L,16 mg/L,16 mg/L,16 mg/L,8 mg/L
COc1ccc2c(c[n+]3c4c2ccc2c5c(cc(c24)CC3)OCO5)c1OCC(=O)c1ccc(F)cc1.[Br-],> 64 mg/L,8 mg/L,16 mg/L,> 64 mg/L,8 mg/L,32 mg/L,8 mg/L,8 mg/L,16 mg/L,8 mg/L,8 mg/L,64 mg/L,8 mg/L,32 mg/L,64 mg/L,16 mg/L,16 mg/L,8 mg/L,8 mg/L,8 mg/L
COc1ccc2c(c[n+]3c4c2ccc2c5c(cc(c24)CC3)OCO5)c1OCC(=O)c1ccc(C)cc1.[Br-],> 64 mg/L,8 mg/L,4 mg/L,> 64 mg/L,2 mg/L,4 mg/L,4 mg/L,4 mg/L,4 mg/L,4 mg/L,4 mg/L,8 mg/L,8 mg/L,4 mg/L,4 mg/L,4 mg/L,8 mg/L,4 mg/L,4 mg/L,8 mg/L
COc1ccc2c(c[n+]3c4c2ccc2c5c(cc(c24)CC3)OCO5)c1OCC(=O)c1ccccc1OC(F)(F)F.[Br-],> 64 mg/L,16 mg/L,4 mg/L,> 64 mg/L,4 mg/L,4 mg/L,8 mg/L,4 mg/L,8 mg/L,16 mg/L,8 mg/L,32 mg/L,16 mg/L,4 mg/L,8 mg/L,8 mg/L,8 mg/L,8 mg/L,8 mg/L,8 mg/L
COc1ccc2c(c[n+]3c4c2ccc2c5c(cc(c24)CC3)OCO5)c1OCC(=O)c1ccc(C(F)(F)F)cc1.[Br-],> 64 mg/L,> 64 mg/L,> 64 mg/L,> 64 mg/L,> 64 mg/L,> 64 mg/L,> 64 mg/L,> 64 mg/L,> 64 mg/L,> 64 mg/L,> 64 mg/L,> 64 mg/L,> 64 mg/L,> 64 mg/L,> 64 mg/L,> 64 mg/L,> 64 mg/L,> 64 mg/L,> 64 mg/L,> 64 mg/L
COc1ccc2c(c[n+]3c4c2ccc2c5c(cc(c24)CC3)OCO5)c1OCC(=O)C1CC1.[Br-],> 64 mg/L,> 64 mg/L,> 64 mg/L,> 64 mg/L,> 64 mg/L,> 64 mg/L,> 64 mg/L,> 64 mg/L,> 64 mg/L,> 64 mg/L,> 64 mg/L,> 64 mg/L,> 64 mg/L,> 64 mg/L,> 64 mg/L,> 64 mg/L,> 64 mg/L,> 64 mg/L,> 64 mg/L,> 64 mg/L
COc1ccc(CNc2c(OC)ccc3c2c[n+]2c4c3ccc3c5c(cc(c34)CC2)OCO5)cc1.[Cl-],> 64 mg/L,64 mg/L,–,16 mg/L,8 mg/L,16 mg/L,–,–,–,–,–,–,–,8 mg/L,–,–,–,–,–,–
